For 99 compounds, cytotoxicity results are on record in ChEMBL document CHEMBL4513216, “Probing the Open Global Health Chemical Diversity Library for Multistage-Active Starting Points for Next-Generation Antimalarials” (ACS Infect Dis, 2020).

The data set can be described thus: Toxicity liver stage against HepG2, at 10uM. The format is cell-based. Particulars: human, HepG2-A16-CD81EGFP cells; read-out: INHIBITION
The arrangement: test concentration 10 uM, cell line HepG2-A16-CD81EGFP. In short, it runs like this:
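Uninfected HepG2-A16-CD81EGFP cells, 3 × 10^3 per well, 1536-well, plated on prespotted compound at 10 μM final, parasite-free screening media added to match infected plates; puromycin 10 μM positive, DMSO 0.5% negative; run in parallel with 48 h PbLuc assay at 37 °C, 5% CO2; viability by CellTiter-Glo luminescence, normalized to controls.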
With `Cc1cccc(NC(=O)CNC(=O)Cn2ncc(Cl)c(Cl)c2=O)c1C`, the cytotoxicity at 10 µM was 12.7%.

With `CCCNC(=O)CNC(=O)CCc1ccccc1Br`, the cytotoxicity at 10 µM was 12.3%.

On to `Cc1n[nH]c2nc(-c3cc(Br)ccc3O)cc(C(=O)O)c12`, for which the cytotoxicity at 10 µM was 0.0962%.

For the compound `Cc1c(C2SCC(=O)Nc3c2c(O)nn3C2CCCC2)cnn1C` (centres undefined), the cytotoxicity at 10 µM was 1.58%.

Turning to `O=C(Cn1ccc2c(Cl)cccc21)Nc1nc[nH]n1`, the cytotoxicity at 10 µM is -1.88%.

`COCC(=O)N1CCc2[nH]c(=O)ccc2C1`: the cytotoxicity at 10 µM is 4.11%.

For `CC(C)Cn1c2c(ccc1=O)CC(N)CC2` (centres undefined), the cytotoxicity at 10 µM came to 8.03%.

For `O=C(c1ccc(F)c(F)c1)N1C[C@H]2CNC[C@H]2C1`, the cytotoxicity at 10 µM was 5.82%.

Consider `Cc1nc(N2CCOCC2)nc2c1CN(C(=O)C(C)C)CC2`, for which the cytotoxicity at 10 µM was 0.552%.

Take `CCN1CC2(CC1=O)CN(C(=O)c1ccco1)CCN(C(=O)N(C)C)C2` (centres undefined): the cytotoxicity at 10 µM is -8.37%.

For the compound `CC1CCN(C(=O)C(C)n2cc(Br)cn2)CC1` (centres undefined), the cytotoxicity at 10 µM came out at 11.3%.

For `COc1cccc(-c2cc(C(=O)N3N=C(C)CC3(O)C(F)F)[nH]n2)c1` (centres undefined), the cytotoxicity at 10 µM stood at 8.46%.

Consider `CCN(Cc1nonc1C)C(=O)c1ccc(Br)o1`, for which the cytotoxicity at 10 µM was determined as 0.621%.

For the compound `Cc1nn(C)c(C)c1CN(C)CC1(O)CCCN(C)C1` (centres undefined), the cytotoxicity at 10 µM came to 6.5%.

With `O=C(NCC1CC1)c1nnc2ccc(Cl)cc2n1`, the cytotoxicity at 10 µM came to 0.318%.

As to `O=C(CCN1CCOCC1)NC(Cc1ccsc1)c1nccs1` (centres undefined), the cytotoxicity at 10 µM is 3.35%.

Consider `CNC(=O)CCc1cc(C)nc(C2CCN(C(=O)CN(C)C)CC2)c1`, for which the cytotoxicity at 10 µM is -3.48%.

Consider `Cc1nc(NCCO)cc(C(C)Cn2nc(C)c(C)c2C)n1` (centres undefined), for which the cytotoxicity at 10 µM came to 4.41%.

Regarding `Cc1noc(C)c1-c1cccc(C2CCNCC2)n1`, the cytotoxicity at 10 µM was 2.98%.

Take `CC1CCC(NCCNC(=O)c2cccs2)CC1` (centres undefined): the cytotoxicity at 10 µM is -11.8%.

With `Cc1ccc(-c2nnc(SCC(=O)O)n2-c2ccccc2)cc1`, the cytotoxicity at 10 µM is -4.9%.

As to `COc1cccc(CNC(=O)c2ccccc2-n2cc(CN)cn2)c1`, the cytotoxicity at 10 µM was -21%.

Consider `O=C(c1cnco1)N1C[C@@H](O)[C@H](Oc2cccc(F)c2)C1`, for which the cytotoxicity at 10 µM is -17.5%.

Regarding `Cc1ncsc1C(=O)N1CCCC(c2cc(C(F)F)n3ncnc3n2)C1` (centres undefined), the cytotoxicity at 10 µM came out at 4.05%.

Consider `O=C(NC1CC1)c1cc(C(F)(F)F)cc(C(=O)NC2CC2)n1`, for which the cytotoxicity at 10 µM was 9.97%.

For the compound `Cc1noc(CN2CCN(c3cncc(Cl)n3)CC2)n1`, the cytotoxicity at 10 µM was 2.74%.

Take `CC(C#N)CN(C)C(=O)CCNC(=O)OC(C)(C)C` (centres undefined): the cytotoxicity at 10 µM stood at 4.94%.

For `CCC(NC(=O)Cn1ccc(=O)n(C)c1=O)c1ccc(OC)cc1` (centres undefined), the cytotoxicity at 10 µM is 2.19%.

For `O=C1CCN(C(=O)CCc2ccc(Cl)cc2Cl)CCN1`, the cytotoxicity at 10 µM worked out at 1.88%.

As to `CC1CN(C(=O)c2sccc2Br)CCO1` (centres undefined), the cytotoxicity at 10 µM turned out to be 5.15%.

As to `Cc1nc(Cn2cc(C#N)c(=O)c3ccccc32)no1`, the cytotoxicity at 10 µM stood at 9.95%.

On to `CC1CCN(C(=O)C2CCN(S(C)(=O)=O)CC2)c2ccccc21` (centres undefined), for which the cytotoxicity at 10 µM is -9.28%.

For `Cc1ccc(CN2CCOCC2)cc1NCc1ccsc1`, the cytotoxicity at 10 µM is -8.84%.

Take `COCCC(=O)N(CCC#N)c1ccc2c(c1)OCCO2`: the cytotoxicity at 10 µM is -1.23%.

Consider `Cc1cc(CNc2ccc(C(=O)N3CCc4ccccc43)cn2)on1`, for which the cytotoxicity at 10 µM is -0.0529%.

In the case of `Cc1ccc(C)c(S(=O)(=O)CCN2CCCC2Cn2cccn2)c1` (centres undefined), the cytotoxicity at 10 µM was -8.78%.

On to `Cc1oc(-c2ccsc2)nc1CC(=O)NCCCS(C)(=O)=O`, for which the cytotoxicity at 10 µM was -11.2%.

As to `Cc1nn(CC(=O)N2CCN(c3ncccn3)CC2)c(C)c1Cl`, the cytotoxicity at 10 µM was 0.215%.

In the case of `O=C(Nc1cccn(CC(F)(F)F)c1=O)c1ccncc1F`, the cytotoxicity at 10 µM was determined as 0.315%.

Take `CC(C)OCCS(=O)(=O)N1CCCC1c1cccc(N(C)C)c1` (centres undefined): the cytotoxicity at 10 µM was -1.22%.

Regarding `Cc1cc(C)c2c(c1)C(NC(=O)CSCC(N)=O)CCO2` (centres undefined), the cytotoxicity at 10 µM is -6.94%.

Take `CCc1nc(CC(=O)N2CCC(C(=O)N3CCCCC3)CC2)cs1`: the cytotoxicity at 10 µM stood at 4.92%.

`Cc1cnc(CNc2ccc(C(=O)NCc3ccco3)cc2C)o1`: the cytotoxicity at 10 µM is -4.51%.

For `O=C(NCC1(Sc2ccccc2)CC1)c1cc[nH]n1`, the cytotoxicity at 10 µM was -5.96%.

For `O=C(NCC(CO)Cc1ccc(Cl)cc1)c1ccncc1Cl` (centres undefined), the cytotoxicity at 10 µM came out at 5.21%.

For `CCOC1CCCN(C(=O)Nc2cnn(CC(F)F)c2)C1` (centres undefined), the cytotoxicity at 10 µM was -1.84%.

As to `COCC1CCCN(C(=O)c2ccc(NC(=O)CC(C)C)c(C)c2)C1` (centres undefined), the cytotoxicity at 10 µM was -5.76%.

On to `CC(C)C(O)CNC(=O)Nc1cnn(Cc2ccccc2)c1` (centres undefined), for which the cytotoxicity at 10 µM stood at 6.61%.

For the compound `CCC(=O)NCc1cc(Br)ccc1OC(F)F`, the cytotoxicity at 10 µM is 17.2%.

Regarding `Cc1cc(C(=O)NC2CCCN(c3ccccc3)C2=O)on1` (centres undefined), the cytotoxicity at 10 µM came to 24.7%.

Take `O=C(NCc1ccoc1)Nc1ccc(CN2CCOC2=O)cc1`: the cytotoxicity at 10 µM was 14.1%.

Regarding `COc1cc(NC(=O)c2cc(C)sc2C)c(C(=O)N(C)C)cc1OC`, the cytotoxicity at 10 µM is -10.6%.

As for `COCCN(C)C(=O)c1ccc(OC)cc1O`, the cytotoxicity at 10 µM was -3.19%.

As for `CCCNC(=O)c1cc2c(s1)CCN2c1ncccn1`, the cytotoxicity at 10 µM is -105%.

Consider `CNC(=O)[C@H]1C[C@@H]2CN(C(=O)c3ccc(C)nc3)C[C@@H]2N1C`, for which the cytotoxicity at 10 µM is -107%.

For `Cc1cnc(C)c(N2CCN(CC3CCCO3)CC2)n1` (centres undefined), the cytotoxicity at 10 µM came out at 5.82%.

With `CC(C)c1cc(CN(C)C(=O)CN2CCNC2=O)no1`, the cytotoxicity at 10 µM is -6.1%.

As for `CC(=O)N[C@@H]1CN(Cc2ccccc2-n2nc(C)cc2C)C[C@H]1C(C)C`, the cytotoxicity at 10 µM was 4.01%.

Consider `Cc1cccc(CN2CCC(Cc3ccccc3F)CC2)n1`, for which the cytotoxicity at 10 µM amounted to 1.88%.

Consider `COc1ccc(C(=O)N2C[C@@H](C(=O)O)[C@H](c3ccccc3)C2)c(O)c1`, for which the cytotoxicity at 10 µM was -2.14%.

Turning to `O=C1NCCN(C(=O)CCN2CCCO2)C1c1cccc(F)c1` (centres undefined), the cytotoxicity at 10 µM was 5.47%.

`NC(=O)c1cc2c(nc1N1C[C@H]3OC(=O)N(C4CCCC4)[C@H]3C1)CCC2`: the cytotoxicity at 10 µM came out at 2.24%.

Regarding `Cc1ccc2c(C)c(C(=O)NCCc3csc(N)n3)oc2c1`, the cytotoxicity at 10 µM is -8.79%.

As for `CCn1ccnc1CN1CCC(Oc2cccc(F)c2)(C(=O)O)CC1`, the cytotoxicity at 10 µM worked out at 3.67%.

As to `COCc1cn(C2CCN(Cc3ccc(Cl)s3)CC2)nn1`, the cytotoxicity at 10 µM was 5.43%.

In the case of `Cc1cccnc1CN(C)C(C(=O)O)c1ccc(-n2cccn2)cc1` (centres undefined), the cytotoxicity at 10 µM is -4.86%.

As for `CCC1(CO)CCCN(c2ncccc2C#N)C1` (centres undefined), the cytotoxicity at 10 µM is -9.06%.

For the compound `Cc1cc(CN2CCC(CNC(=O)c3ccc(O)c(Cl)c3)C2)[nH]n1` (centres undefined), the cytotoxicity at 10 µM was 13.3%.

Take `CCc1cc(NC2CCN(S(C)(=O)=O)CC2)n2nc(C)c(C)c2n1`: the cytotoxicity at 10 µM is -12.2%.

As to `CN(C)CCN(C)C(=O)c1cnc2c(c1)nc(-c1ccccc1Cl)n2C`, the cytotoxicity at 10 µM came to 9.3%.

Turning to `Cc1cc(=O)[nH]c(NCCNC(=O)C(c2ccc(F)cc2)N(C)C)n1` (centres undefined), the cytotoxicity at 10 µM was -29.5%.

Regarding `CCc1cnc(N)nc1NCCN1CCCCC1`, the cytotoxicity at 10 µM was -17.8%.

With `CN(C)S(=O)(=O)N1CCN(c2ccnc(N3CCCC3)n2)CC1`, the cytotoxicity at 10 µM was -13.3%.

With `CCc1ocnc1C(=O)N1CCCC1c1noc(C)n1` (centres undefined), the cytotoxicity at 10 µM was -8.77%.

On to `COc1ncccc1CNC(=O)c1c(C)oc(C)c1C`, for which the cytotoxicity at 10 µM is -14.5%.

With `C=C(C)CN1CCC(C(=O)c2cc(F)ccc2F)CC1`, the cytotoxicity at 10 µM is -14.1%.

For `Cc1cc(C)c(CNC(=O)NCc2ccc(F)c(C)c2)c(=O)[nH]1`, the cytotoxicity at 10 µM was -12.8%.

Regarding `CCc1nc2n(n1)CC(NCC(=O)Nc1cc(C)nn1C)CC2` (centres undefined), the cytotoxicity at 10 µM was -10.7%.

On to `Cc1nn(C)c(N2CCOCC2)c1CNC1COc2ccccc2C1` (centres undefined), for which the cytotoxicity at 10 µM was -17.9%.

For `Cc1cccc2nc(CN3CCCC3Cn3cncn3)cn12` (centres undefined), the cytotoxicity at 10 µM is -6.97%.

With `Cc1noc(C)c1C(=O)NCc1ccc(N2CCOCC2)nc1`, the cytotoxicity at 10 µM is -7.91%.

Regarding `COc1ccc(C(=O)N2CCCS2(=O)=O)cc1OC`, the cytotoxicity at 10 µM was -17.6%.

Consider `CSc1ccccc1C(=O)NCCCN1CCc2ccccc2C1`, for which the cytotoxicity at 10 µM was -15.6%.

Take `CCCN1CCC(CNC(=O)C2(c3cccc(C)c3)CC2)C1` (centres undefined): the cytotoxicity at 10 µM was -13.4%.

Consider `Cc1nccn1C1CCCN(C(=O)CCNc2ncccn2)C1` (centres undefined), for which the cytotoxicity at 10 µM was -13.7%.

`COCc1nc(C(=O)N2CCCC2c2noc(C)n2)cs1` (centres undefined): the cytotoxicity at 10 µM is -12%.

With `COc1c(C2CCCN2CC(=O)Nc2cc(C)no2)c(C)nn1C` (centres undefined), the cytotoxicity at 10 µM was -2.77%.

Take `Cc1nnc2n1CCN(CCOc1ccccc1)C2`: the cytotoxicity at 10 µM was determined as 2.24%.

With `Cc1cnn(CC2CCCCN2C(=O)c2ccc3[nH]nnc3c2)c1` (centres undefined), the cytotoxicity at 10 µM was 4.19%.

As for `Cc1nc(Nc2nccs2)cc(C2CCCN2)n1` (centres undefined), the cytotoxicity at 10 µM stood at 63%.

Consider `c1nc(CCC2CCCN2)cc(N2CCCCCC2)n1` (centres undefined), for which the cytotoxicity at 10 µM is -20.6%.

Consider `CO[C@@H]1CC[C@H]2[C@H]1OCCN2CCOCc1ccccc1`, for which the cytotoxicity at 10 µM is -114%.

`CN1CCN(C)C2(CCN(Cc3ccsc3)CC2)C1=O`: the cytotoxicity at 10 µM is 0.0221%.

As to `Cc1ccc(CN2CCCC3(CCCC(=O)N3C)C2)s1` (centres undefined), the cytotoxicity at 10 µM is -110%.

`O=C(O)[C@]12CCCN(C3CCOC3)C[C@H]1CN(c1nncs1)C2` (some centres undefined): the cytotoxicity at 10 µM was -106%.

Turning to `O=C(NCc1cccnc1)N1CCc2ncnc(NC3CC3)c2CC1`, the cytotoxicity at 10 µM is -107%.

For the compound `CC(C)CN1CCC2(C1)CN(c1ncccn1)C2`, the cytotoxicity at 10 µM is 4.73%.

As to `CCN1CC2(CC1=O)CN(Cc1ccco1)CCN(C(=O)N(C)C)C2` (centres undefined), the cytotoxicity at 10 µM is -6.05%.

With `O=c1occ(CN2CCSCC2)c(O)c1CN1CCCC1`, the cytotoxicity at 10 µM was -7.03%.
